Data: ChEMBL document CHEMBL3734694, “Design, synthesis, and anticancer evaluation of long-chain alkoxylated mono-carbonyl analogues of curcumin” (Eur J Med Chem, 2015)
≈ marks a conversion by molar mass, not a printed value. Calls of active or inactive are those of the source. No cut-off for these calls is given here.

Key:
[1] = Cytotoxicity against human SW620 cells assessed as inhibition of cell proliferation incubated for 72 hrs by MTS assay; format: functional, cell-based; conditions: SW-620, 72 h
In short: (§1)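 Cells in RPMI-1640 with 10% heat-inactivated FBS at 37°C, 5% CO2. Seeded at 4000 cells/well in triplicate and attached overnight. Exposed to various concentrations for 72 h. MTS added for a further 4 h; absorbance at 490 nm. IC50 = concentration for 50% growth inhibition, as mean ± SEM of three independent tests.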

[2] = Cytotoxicity against human SGC7901 cells assessed as inhibition of cell proliferation at 10 uM incubated for 72 hrs by MTS assay; format: functional; conditions: SGC-7901, 72 h
In short: (§2)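 Single-concentration MTS screen at 10 μM. Cells in RPMI-1640 with 10% FBS, seeded at 4000 cells/well in triplicate, attached overnight, then exposed for 72 h at 37°C, 5% CO2. MTS for 4 h; absorbance 490 nm. Reported as % inhibition.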

[3] = Solubility of compound in water
CT26 [4] = test: Cytotoxicity against mouse CT26 cells at 10 uM assessed as inhibition of cell proliferation incubated for 72 hrs by MTS assay; format: functional; conditions: CT26, 72 h; in short: as §2
[5] = Cytotoxicity against human SGC7901 cells assessed as inhibition of cell proliferation incubated for 72 hrs by MTS assay; format: functional, cell-based; conditions: SGC-7901, 72 h; in short: as §1
CT26 [6] = test: Cytotoxicity against mouse CT26 cells assessed as inhibition of cell proliferation incubated for 72 hrs by MTS assay; format: functional, cell-based; conditions: CT26, 72 h; in short: as §1
[7] = Cytotoxicity against human MGC803 cells assessed as inhibition of cell proliferation at 10 uM incubated for 72 hrs by MTS assay; format: functional; conditions: MGC-803, 72 h; in short: as §2
[8] = Cytotoxicity against human GES-1 cells assessed as inhibition of cell proliferation incubated for 72 hrs by MTS assay; format: functional, cell-based; conditions: GES1, 72 h; in short: as §1
[9] = Cytotoxicity against human MGC803 cells assessed as inhibition of cell proliferation incubated for 72 hrs by MTS assay; format: functional, cell-based; conditions: MGC-803, 72 h; in short: as §1
[10] = Cytotoxicity against human SW620 cells assessed as inhibition of cell proliferation at 10 uM incubated for 72 hrs by MTS assay; format: functional; conditions: SW-620, 72 h; in short: as §2
SGC-7901 [11] = test: Induction of apoptosis in human SGC7901 cells assessed as increase in cleaved PARP incubated for 24 hrs by immunoblotting; format: functional, cell-based
In short: (§3)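 SGC7901 cells treated 24 h at 2.5, 5 or 10 μM. Lysed on ice for 30 min; 60 µg protein run on 10% SDS-PAGE and transferred to PVDF. Blocked in 5% milk. Primary antibodies (cleaved PARP, pro-caspase-3, Bcl-2) overnight at 4°C, HRP secondary 1:300 for 1 h at room temperature. ECL detection. Three experiments.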

SGC-7901 [12] = test: Induction of apoptosis in human SGC7901 cells assessed as necrotic cells and late apoptotic cells incubated for 30 hrs by PI and Annexin V-FITC-based flow cytometric analysis; format: functional, cell-based
In short: (§4)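 SGC7901 cells grown to 80% confluency in 6-well plates, then treated 30 h with 2.5, 5 or 10 μM. DMSO negative control. Cells washed in ice-cold PBS and stained with FITC-Annexin V and PI in binding buffer. Read by flow cytometry: UR = necrotic/late apoptotic, LR = early apoptotic. Three separate experiments.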

Mus musculus [13] = test: Toxicity in po dosed nude mouse xenografted with human SGC7901 cells assessed as loss of body weight at 50 and 100 mg/kg, po qd for 23 days; format: organism-based, SGC-7901; conditions: in vivo, 552 h
In short: (§5)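 Female nude mice (8 weeks) bearing s.c. SGC7901 tumours (10 million cells injected) of about 40 mm³. Given 0.5% CMCNA vehicle or 50 or 100 mg/kg/day orally for 23 consecutive days. Observed daily. Body weights monitored for the duration of the study.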

Mus musculus [14] = test: Toxicity in po dosed nude mouse xenografted with human SGC7901 cells assessed as drug tolerability by measuring clinical parameters at 50 and 100 mg/kg, po qd for 23 days; format: organism-based, SGC-7901; conditions: in vivo, 552 h; in short: as §5
[15] = Antitumor activity against human SGC7901 cells xenografted in nude mouse at 100 mg/kg, po qd for 23 days; format: functional; conditions: SGC-7901, po, 552 h
In short: (§6)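 SGC7901 xenograft: female nude mice, 8 weeks old, given 10 million cells s.c. At about 40 mm³, randomized to 0.5% CMCNA vehicle or oral daily doses for 23 consecutive days. Calipers every 2 days; volume = π/6 × large diameter × (small diameter)². %ΔT/ΔC determined. Tumours weighed after sacrifice on the final day. Mean ± SEM; Student's t-test.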

SGC-7901 [16] = test: Induction of apoptosis in human SGC7901 cells assessed as decrease in BCL2 expression at 2.5 to 10 uM incubated for 24 hrs by immunoblotting; format: functional, cell-based; in short: as §3
SGC-7901 [17] = test: Antitumor activity against human SGC7901 cells xenografted in nude mouse assessed as decrease cell proliferation at 50 and 100 mg/kg, po qd for 23 days by Ki67 staining-based immunohistochemistry; format: functional, organism-based
In short: (§7)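 Female nude mice, eight weeks old, injected s.c. with 10 million SGC7901 cells. At about 40 mm³, randomized to 0.5% CMCNA vehicle or daily oral dosing for 23 consecutive days. Tumour halves fixed in 4% paraformaldehyde. 5 μm sections, citrate antigen retrieval. Primary antibody overnight at 4°C (anti-Ki67 1:50, cleaved caspase-3 1:100), then HRP secondary 1:100 for 2 h at 37°C. DAB stain, hematoxylin counterstain.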

SGC-7901 [18] = test: Antitumor activity against human SGC7901 cells xenografted in po dosed nude mouse assessed as decrease in tumor weight administered as once daily for 23 days; format: functional, organism-based; in short: as §6
SGC-7901 [19] = test: Induction of apoptosis in human SGC7901 at 10 uM incubated for 30 hrs by PI and Annexin V-FITC-based flow cytometric analysis; format: functional; in short: as §4
SGC-7901 [20] = test: Induction of apoptosis in human SGC7901 cells assessed as decrease in procaspase-3 fragments at 2.5 to 10 uM incubated for 24 hrs by immunoblotting; format: functional, cell-based; in short: as §3
SGC-7901 [21] = test: Antitumor activity against human SGC7901 cells xenografted in nude mouse assessed as increase in cleaved caspase-3 at 50 and 100 mg/kg, po qd for 23 days by DAB substrate-chromogen staining-based immunohistochemistry; format: functional, organism-based; in short: as §7

| Compound | IC50 [1] [µM] | inhibition at 10 µM [2] [%] | solubility [3] [µg/mL] | inhibition at 10 µM (CT26 [4]) [%] | IC50 [5] [µM] | IC50 (CT26 [6]) [µM] | inhibition at 10 µM [7] [%] | IC50 [8] [µM] | IC50 [9] [µM] | inhibition at 10 µM [10] [%] | Activity (SGC-7901 [11]) | Activity (SGC-7901 [12]) | Activity (SGC-7901 [16]) | Activity (SGC-7901 [20]) | also measured |
| --- | --- | --- | --- | --- | --- | --- | --- | --- | --- | --- | --- | --- | --- | --- | --- |
| COc1cc(/C=C2\CC/C(=C\c3ccc(OCCCN4CCCCC4)c(OC)c3)C2=O)ccc1OCCCN1CCCCC1 | 0.39 | 84.2 | 4.11 (≈ 6.82 µM) | 91.9 | 0.44 | 0.18 | 86.6 | 0.67 | 0.68 | 83.8 |  |  |  |  |  |
| COc1ccccc1/C=C/C(=O)/C=C/c1ccc(OCCCN2CCOCC2)c(OC)c1 | 1.22 | 75.3 | 21.2 (≈ 48.5 µM) | 104 | 1.91 | 2.56 | 80.3 | 2.62 | 2.18 | 105 | Dose-dependent effect | Dose-dependent effect | Active | Active | Activity (Mus musculus [13]): Non-toxic; Activity (Mus musculus [14]): Non-toxic; inhibition in vivo at 100 mg/kg [15]: 48%; Activity (SGC-7901 [17]): Active; inhibition (SGC-7901 [18]): Dose-dependent effect; Activity (SGC-7901 [19]): 50%; Activity (SGC-7901 [21]): Active |
| COc1cc(/C=C2\CC/C(=C\c3ccc(OCCCn4ccnc4)c(OC)c3)C2=O)ccc1OCCCn1ccnc1 | 0.95 | 76.8 | 3.63 (≈ 6.38 µM) | 101 | 0.89 | 0.36 | 16.3 | 7.09 | 2.46 | 93.5 |  |  |  |  |  |
| COc1cc(/C=C/C(=O)/C=C/c2cccc(OC)c2OC)ccc1OCCCN1CCOCC1 | 1.02 | 73.7 | 114 (≈ 243 µM) | 88.9 | 1.84 | 2.38 | 77.6 | 2.77 | 2.49 | 82.1 | inactive | inactive |  | Active |  |
| CCN(CC)CCCOc1ccc(/C=C2\CCC/C(=C\c3ccc(OCCCN(CC)CC)c(OC)c3)C2=O)cc1OC | 0.99 | 78 | 21.6 (≈ 36.5 µM) | 91.9 | 1.7 | 2.06 | 80.4 | 3.45 | 1.72 | 82.6 | Dose-dependent effect | Dose-dependent effect | Active | Active |  |
